# Calls of active or inactive are those of the source. No cut-off for these calls is given here.
# What was measured:
# [1] = target: T1, Aspartate aminotransferase, cytoplasmic (Homo sapiens, UniProt P17174); experiment: Inhibition of GOT1 (unknown origin) using aspartate and alpha-ketoglutarate as substrate after 20 mins by MDH1 enzyme-coupled fluorescence assay
# Procedure, shortened: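 Oxaloacetate from GOT1 (~1 nM) is reduced by MDH1 (0.3 µg/mL final) using NADH (250 µM final). Loss of NADH fluorescence is read at 340/445 nm. Substrates aspartate 4 mM and alpha-ketoglutarate 0.5 mM. Buffer: 100 mM HEPES, 100 mM KCl. Incubated 20 min at 37 °C. Mean of n = 3.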
# [2] = target: T1, Aspartate aminotransferase, cytoplasmic; experiment: Inhibition of GOT1 (unknown origin) using aspartate and alpha-ketoglutarate as substrate after 20 mins by GLOX enzyme-coupled fluorescence assay
# Procedure, shortened: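 GOT1 (~1 nM, set per purification for a 20 min linear reaction) with aspartate 4 mM and alpha-ketoglutarate 0.5 mM (KM levels). Glutamate is turned over by GLOX (80 nM), and the H2O2 drives HRP (0.05 U/mL) oxidation of Amplex Red (15 µg/mL). Buffer: 100 mM HEPES, 100 mM KCl. Run 20 min at 37 °C; resorufin fluorescence read at 530/550 nm.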
# [3] = Stability in mouse plasma assessed as parent compound remaining after 4 hrs; format: ADME, cell-free; conditions: read-out: Stability
# [4] = Half life in CD-1 mouse at 20 mg/kg administered via oral gavage by LC-MS/MS analysis; format: ADME, organism-based; conditions: in vivo
# Procedure, shortened: (§1)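 Female CD1 mice, 9 weeks old, oral gavage at 20 mg/kg (5 mL/kg). Fasted overnight, with food returned after the 4-h bleed. Blood sampled retro-orbitally at 0.5, 1, 4, 8 and 24 h, n = 3 per time point. Plasma separated by centrifugation and frozen at -80 °C. Drug level quantified by LC/MS/MS from analyte peak area.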
# [5] = Cmax in CD-1 mouse at 20 mg/kg administered via oral gavage by LC-MS/MS analysis; format: ADME, organism-based; parameters: dose 20 mg/kg, route oral; conditions: in vivo; procedure, shortened: as §1
# Mus musculus = experiment: AUC (0 to 24 hrs) in CD-1 mouse at 20 mg/kg administered via oral gavage by LC-MS/MS analysis; format: ADME, organism-based; parameters: time < 24 hr, dose 20 mg/kg, route oral; conditions: in vivo; procedure, shortened: as §1
# T1 sequence (P17174 whole entry): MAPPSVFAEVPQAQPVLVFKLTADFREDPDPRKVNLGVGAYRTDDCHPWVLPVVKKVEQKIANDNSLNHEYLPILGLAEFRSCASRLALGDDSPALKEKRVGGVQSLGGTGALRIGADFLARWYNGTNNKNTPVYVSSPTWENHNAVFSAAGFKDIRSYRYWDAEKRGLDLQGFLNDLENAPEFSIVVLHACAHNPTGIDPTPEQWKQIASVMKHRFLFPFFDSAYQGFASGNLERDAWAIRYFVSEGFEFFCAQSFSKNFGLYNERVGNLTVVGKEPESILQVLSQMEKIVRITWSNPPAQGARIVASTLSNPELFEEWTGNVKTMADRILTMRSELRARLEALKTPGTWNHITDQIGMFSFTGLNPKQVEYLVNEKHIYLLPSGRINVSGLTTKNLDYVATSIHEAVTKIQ
SMILES,IC50 [1] [µM],also measured
O=C(Nc1c(Cl)cccc1Cl)N1CCN(c2cccc3[nH]ccc23)CC1,> 100,
Cc1cc(C)cc(NC(=O)N2CCN(c3cccc4[nH]ccc34)CC2)c1,64,
O=C(Nc1ccc(Cl)cc1Cl)N1CCN(c2cccc3[nH]ccc23)CC1,56,
O=C(Nc1ccc(Cl)cc1)N1CCN(c2cccc3[nH]ccc23)CC1,8.2,
O=C(Cc1ccccc1)N1CCN(c2cccc3[nH]ccc23)CC1,> 100,
O=C(Nc1cccc(C(F)(F)F)c1)N1CCN(c2cccc3[nH]ccc23)CC1,14,
Cc1ccc(NC(=O)N2CCN(c3cccc4[nH]ccc34)CC2)cc1,> 100,
O=C(Nc1ccc(C(F)(F)F)cc1)N1CCN(c2ccncc2)CC1,> 100,
O=C(Nc1ccncc1)N1CCN(c2cccc3[nH]ccc23)CC1,> 100,
O=C(c1ccccc1)c1ccc(NC(=O)N2CCN(c3cccc4[nH]ccc34)CC2)cc1,43,
O=C(NCCc1c[nH]c2ccccc12)Nc1ccc(Cl)cc1Cl,32,
O=C(Nc1ccccc1)N1CCN(c2cccc3ncccc23)CC1,> 100,
Cc1ccc(C)c(NC(=O)N2CCN(c3cccc4[nH]ccc34)CC2)c1,> 100,
Cc1ccc(NC(=O)N2CCN(c3cccc4[nH]ccc34)CC2)cc1C,> 100,
Cc1ccc2[nH]ccc2c1N1CCN(C(=O)Nc2ccccc2)CC1,> 100,
COc1ccccc1NC(=O)N1CCN(c2cccc3[nH]ccc23)CC1,> 100,
O=C(NCc1ccccc1)N1CCN(c2cccc3[nH]ccc23)CC1,> 100,
O=C(NCCc1c[nH]c2ccccc12)Nc1ccc(Cl)c(Cl)c1,36,
Cc1cc(N2CCN(C(=O)Nc3ccccc3)CC2)c2cc[nH]c2c1,> 100,
CN1CCN(C(=O)Nc2ccccc2)CC1,> 100,
CS(=O)(=O)N1CCN(C(=O)Nc2ccccc2)CC1,> 100,
COc1ccc(OC)c(NC(=O)N2CCN(c3cccc4[nH]ccc34)CC2)c1,> 100,
COc1ccccc1N1CCN(C(=O)Nc2ccccc2)CC1,> 100,
O=C(Nc1ccc2ncccc2c1)N1CCN(c2cccc3[nH]ccc23)CC1,> 100,
CC(C)NC(=O)N1CCN(c2cccc3[nH]ccc23)CC1,> 100,
O=C(c1ccccc1)N1CCN(c2cccc3[nH]ccc23)CC1,> 100,
COc1cccc(OC)c1NC(=O)N1CCN(c2cccc3[nH]ccc23)CC1,> 100,

SMILES,IC50 [1] [µM],also measured
O=C(Nc1cccnc1)N1CCN(c2cccc3[nH]ccc23)CC1,> 100,
O=C(Nc1cccc(C(F)(F)F)c1)N1CCN(c2ccncc2)CC1,> 100,
O=C(Nc1ccccc1)N1CCN(c2ccncc2)CC1,> 100,
O=C(Nc1ccccc1Cl)N1CCN(c2cccc3[nH]ccc23)CC1,> 100,
O=C(NCCc1c[nH]c2ccccc12)Nc1ccc(Cl)cc1,36,
O=C(NCCc1c[nH]c2ccccc12)Nc1ccccc1-c1ccccc1,34,
O=C(Nc1ccc2scnc2c1)N1CCN(c2cccc3[nH]ccc23)CC1,76,
Cc1cccc(NC(=O)N2CCN(c3cccc4[nH]ccc34)CC2)c1,> 100,
O=C(Nc1ccc(C(F)(F)F)cc1)N1CCN(c2cccc3[nH]ccc23)CC1,16,
O=C(NCCc1c[nH]c2ccccc12)Nc1ccccc1,> 100,
O=C(Nc1cccc2ncsc12)N1CCN(c2cccc3[nH]ccc23)CC1,> 100,
CNC(=O)N1CCN(c2cccc3[nH]ccc23)CC1,> 100,
Cc1cccc(NC(=O)N2CCN(c3cccc4[nH]ccc34)CC2)c1C,> 100,
O=C(Nc1ccccc1)N1CCN(c2cccc3[nH]ncc23)CC1,> 100,
CC(C)CNC(=O)N1CCN(c2cccc3[nH]ccc23)CC1,> 100,
COc1ccc(NC(=O)N2CCN(c3cccc4[nH]ccc34)CC2)cc1OC,> 100,
O=C(Nc1cccc(Cl)c1)N1CCN(c2cccc3[nH]ccc23)CC1,52,
COc1ccc(NC(=O)N2CCN(c3cccc4[nH]ccc34)CC2)c(OC)c1,> 100,
O=C(CCC(=O)Nc1c[nH]c2ccccc12)Nc1ccccc1,> 100,
O=C(NCCc1c[nH]c2ccccc12)Nc1cccc(Br)c1,28,
O=C(Nc1cc(Cl)ccc1Cl)N1CCN(c2cccc3[nH]ccc23)CC1,> 100,
O=C(Nc1ccc(Cl)cc1)N1CCN(c2ccncc2)CC1,> 100,
CC(=O)N1CCN(C(=O)Nc2ccccc2)CC1,> 100,
Cc1ccc(NC(=O)N2CCN(c3cccc4[nH]ccc34)CC2)c(C)c1,> 100,
Cc1cccc(C)c1NC(=O)N1CCN(c2cccc3[nH]ccc23)CC1,> 100,
COc1c(C)cccc1NC(=O)N1CCN(c2cccc3[nH]ccc23)CC1,> 100,
O=C(Nc1ccc(Cc2ccccc2)cc1)N1CCN(c2cccc3[nH]ccc23)CC1,> 100,

# Second part, led by results:
IC50 [1] [µM],SMILES,also measured
85,O=C(Nc1ccccc1)N1CCN(c2cccc3[nH]ccc23)CC1,inhibition [2]: Active; remaining at 4 h [3]: > 95%; half-life [4]: 42 min; Cmax [5]: 4130 ng/mL; AUC (Mus musculus): 11734 ng·h/mL
> 100,COc1cccc(NC(=O)N2CCN(c3cccc4[nH]ccc34)CC2)c1,
> 100,O=C(Nc1ccnnc1)N1CCN(c2cccc3[nH]ccc23)CC1,
> 100,O=C(Nc1ccccc1)N1CCN(c2cccc3cnccc23)CC1,
> 100,CNC(=O)c1cccc(NC(=O)N2CCN(c3cccc4[nH]ccc34)CC2)c1,
62,O=C(NCCc1c[nH]c2ccccc12)Nc1cccc(C(F)(F)F)c1,
> 100,CNC(=O)c1ccc(NC(=O)N2CCN(c3cccc4[nH]ccc34)CC2)cc1,
21,N#Cc1ccc(NC(=O)N2CCN(c3cccc4[nH]ccc34)CC2)cc1,
> 100,CC(C)N1CCN(C(=O)Nc2ccccc2)CC1,
> 100,N#Cc1cccc(NC(=O)N2CCN(c3cccc4[nH]ccc34)CC2)c1,
> 100,O=C(Nc1ccccc1)N1CCN(Cc2cncs2)CC1,
39,O=C(NCCc1c[nH]c2ccccc12)Nc1ccc(C(F)(F)F)cc1,
> 100,O=C(CCc1ccccc1)N1CCN(c2cccc3[nH]ccc23)CC1,
36,O=C(Nc1ccc(OC(F)(F)F)cc1)N1CCN(c2cccc3[nH]ccc23)CC1,
> 100,COc1cccc(N2CCN(C(=O)Nc3ccccc3)CC2)c1,
> 100,O=C(Nc1ccccc1)N1CCN(c2ccc(Cl)c3[nH]ccc23)CC1,
> 100,O=C(Nc1ccccn1)N1CCN(c2cccc3[nH]ccc23)CC1,
> 100,O=C(Nc1ccccc1)N1CCN(c2ccccc2)CC1,
> 100,O=C(OCc1ccccc1)N1CCN(c2cccc3[nH]ccc23)CC1,
16,O=C(Nc1ccc(Br)cc1)N1CCN(c2cccc3[nH]ccc23)CC1,

IC50 [1] [µM],SMILES,also measured
> 100,O=C(Nc1ccncn1)N1CCN(c2cccc3[nH]ccc23)CC1,
> 100,O=C(Nc1cccc2cccnc12)N1CCN(c2cccc3[nH]ccc23)CC1,
41,Cc1ccc(N2CCN(C(=O)Nc3ccccc3)CC2)c2cc[nH]c12,
> 100,N#Cc1ccccc1NC(=O)N1CCN(c2cccc3[nH]ccc23)CC1,
25,COc1ccc(NC(=O)N2CCN(c3cccc4[nH]ccc34)CC2)cc1,
> 100,Cc1ccccc1NC(=O)N1CCN(c2cccc3[nH]ccc23)CC1,
22,O=C(Nc1cc(Cl)cc(Cl)c1)N1CCN(c2cccc3[nH]ccc23)CC1,
46,O=C(Nc1ccccc1)N1CCN(c2cc(Cl)cc3[nH]ccc23)CC1,
39,O=C(Nc1cccc(Oc2ccccc2)c1)N1CCN(c2cccc3[nH]ccc23)CC1,
> 100,O=C(NCc1ccc(Cl)cc1)N1CCN(c2cccc3[nH]ccc23)CC1,
> 100,COc1ccc(N2CCN(C(=O)Nc3ccccc3)CC2)cc1,
63,O=C(NCCc1c[nH]c2ccccc12)Nc1ccc(OC(F)(F)F)cc1,
> 100,COc1cc(NC(=O)N2CCN(c3cccc4[nH]ccc34)CC2)cc(OC)c1,
> 100,O=C(Nc1cncnc1)N1CCN(c2cccc3[nH]ccc23)CC1,
16,CC(=O)c1ccc(NC(=O)N2CCN(c3cccc4[nH]ccc34)CC2)cc1,
> 100,O=C(Nc1ccccc1C(F)(F)F)N1CCN(c2cccc3[nH]ccc23)CC1,
> 100,CCN1CCN(C(=O)Nc2ccccc2)CC1,
> 100,O=C(Nc1cccc(Cl)c1Cl)N1CCN(c2cccc3[nH]ccc23)CC1,
67,O=C(NCCc1c[nH]c2ccccc12)Nc1ccc(Br)cc1,
